# Measured values taken from ChEMBL document CHEMBL1132926, “2-amino-2-oxazolines as subtype selective alpha(2) adrenoceptor agonists” (J Med Chem, 2000).
# Calls of active or inactive are those of the source. The calls are words filed in the database; no cut-off is given here.
# Experiments:
# [1] = molecular target: T1, Alpha-2B adrenergic receptor (Homo sapiens) (UniProt P18089); assay: Alpha-2B adrenergic receptor agonism measured as ability to inhibit forskolin-stimulated synthesis of cAMP; NA=not active (IA< 0.3); type: functional
# T1 sequence (whole entry): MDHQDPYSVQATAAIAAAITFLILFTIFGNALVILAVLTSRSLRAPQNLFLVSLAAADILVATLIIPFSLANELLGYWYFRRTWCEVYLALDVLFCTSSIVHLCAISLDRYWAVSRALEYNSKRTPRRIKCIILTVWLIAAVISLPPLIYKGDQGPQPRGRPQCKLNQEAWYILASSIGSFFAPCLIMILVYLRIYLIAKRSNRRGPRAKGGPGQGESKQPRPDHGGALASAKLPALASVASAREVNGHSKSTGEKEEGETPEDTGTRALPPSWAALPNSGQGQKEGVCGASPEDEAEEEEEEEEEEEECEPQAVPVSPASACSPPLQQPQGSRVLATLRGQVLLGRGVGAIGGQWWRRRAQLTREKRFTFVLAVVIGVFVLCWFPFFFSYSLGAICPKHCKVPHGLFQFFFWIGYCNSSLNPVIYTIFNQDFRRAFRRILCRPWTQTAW
# [2] = molecular target: T2, Alpha-2C adrenergic receptor (Homo sapiens, UniProt P18825); assay: Inhibitory constant, using [3H]rauwolscine in LM(tk-) cells stably transfected with cloned human Alpha-2C adrenergic receptor; type: cell-based
# T2 sequence (P18825 whole entry): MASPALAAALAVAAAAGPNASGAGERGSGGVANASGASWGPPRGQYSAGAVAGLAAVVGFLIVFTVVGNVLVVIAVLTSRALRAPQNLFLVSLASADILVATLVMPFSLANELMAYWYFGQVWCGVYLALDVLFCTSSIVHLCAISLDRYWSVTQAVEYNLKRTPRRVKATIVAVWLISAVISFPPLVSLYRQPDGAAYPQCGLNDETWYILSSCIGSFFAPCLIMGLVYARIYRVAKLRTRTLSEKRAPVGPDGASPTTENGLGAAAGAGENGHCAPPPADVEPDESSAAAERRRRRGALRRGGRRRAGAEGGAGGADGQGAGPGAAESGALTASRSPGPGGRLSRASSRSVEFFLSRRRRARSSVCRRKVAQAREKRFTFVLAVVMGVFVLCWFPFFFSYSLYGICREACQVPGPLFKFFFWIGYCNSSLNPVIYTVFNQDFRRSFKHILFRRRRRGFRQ
# How it was run: (§1)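 Equilibrium competition binding against [3H]rauwolscine on membranes from cultured cells stably transfected with cloned human alpha2 subtypes: alpha2A and alpha2C in LM(tk-) cells, alpha2B in Y-1 cells. Equilibrium inhibition constants were estimated by nonlinear regression and reported as pKi.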
# [3] = molecular target: T3, Alpha-2C adrenergic receptor (Homo sapiens) (UniProt P18825); assay: Alpha2c receptor agonism measured as ability to inhibit forskolin-stimulated synthesis of cAMP; NA=not active (IA< 0.3); type: functional
# T3 sequence (whole entry): T2 sequence (P18825 whole entry)
# [4] = molecular target: T4, Alpha-2A adrenergic receptor (Homo sapiens) (UniProt P08913); assay: Alpha-2A adrenergic receptor agonism measured as ability to inhibit forskolin-stimulated synthesis of cAMP; NA=not active; type: functional
# T4 sequence (whole entry): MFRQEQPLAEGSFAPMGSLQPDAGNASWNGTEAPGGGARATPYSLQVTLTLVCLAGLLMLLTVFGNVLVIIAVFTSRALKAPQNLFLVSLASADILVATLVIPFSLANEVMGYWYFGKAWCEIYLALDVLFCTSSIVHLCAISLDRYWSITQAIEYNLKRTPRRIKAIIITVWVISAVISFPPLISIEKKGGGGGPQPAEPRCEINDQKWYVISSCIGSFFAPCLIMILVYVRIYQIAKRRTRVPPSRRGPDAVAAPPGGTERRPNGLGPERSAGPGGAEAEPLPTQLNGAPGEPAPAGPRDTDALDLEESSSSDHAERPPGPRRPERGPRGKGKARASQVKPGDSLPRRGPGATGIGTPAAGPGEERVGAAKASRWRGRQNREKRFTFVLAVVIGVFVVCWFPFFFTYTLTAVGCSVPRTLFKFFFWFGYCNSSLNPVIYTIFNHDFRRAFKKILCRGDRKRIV
# [5] = molecular target: T5, Alpha-2B adrenergic receptor (Homo sapiens, UniProt P18089); assay: Inhibitory constant against human Alpha-2B adrenergic receptor expressed in Y-1 cells using [3H]rauwolscine; type: cell-based; how it was run: as §1
# T5 sequence (P18089 whole entry): T1 sequence (whole entry)
# [6] = molecular target: T6, Alpha-2A adrenergic receptor (Homo sapiens, UniProt P08913); assay: Inhibitory constant against human Alpha-2A adrenergic receptor expressed in LM(tk-) cells using [3H]rauwolscine; type: cell-based; how it was run: as §1
# T6 sequence (P08913 whole entry): T4 sequence (whole entry)
# [7] = molecular target: T1, Alpha-2B adrenergic receptor (Homo sapiens); assay: Alpha2b receptor agonism measured as ability to inhibit forskolin-stimulated synthesis of cAMP;NA=not active; type: functional
# [8] = molecular target: T2, Alpha-2C adrenergic receptor; assay: (§2) Alpha2c receptor agonism measured as ability to inhibit forskolin-stimulated synthesis of cAMP; type: functional
# [9] = molecular target: T6, Alpha-2A adrenergic receptor; assay: Alpha-2A adrenergic receptor agonism measured as ability to inhibit forskolin-stimulated synthesis of cAMP; type: functional
# [10] = molecular target: T1, Alpha-2B adrenergic receptor (Homo sapiens); assay: Alpha2b receptor agonism measured as ability to inhibit forskolin-stimulated synthesis of cAMP; NA=not active; type: functional
# [11] = molecular target: T5, Alpha-2B adrenergic receptor; assay: (§3) Alpha-2B adrenergic receptor agonism measured as ability to inhibit forskolin-stimulated synthesis of cAMP; type: functional
# [12] = molecular target: T2, Alpha-2C adrenergic receptor; assay: Inhibitory constant determined using [3H]rauwolscine in LM(tk-) cells stably transfected with cloned human Alpha-2C adrenergic receptor; type: cell-based; how it was run: as §1
# [13] = molecular target: T2, Alpha-2C adrenergic receptor; assay: Alpha-2C adrenergic receptor agonism measured as ability to inhibit forskolin-stimulated synthesis of cAMP; type: functional
# [14] = molecular target: T1, Alpha-2B adrenergic receptor (Homo sapiens); assay: Alpha-2B adrenergic receptor agonism measured as ability to inhibit forskolin-stimulated synthesis of cAMP; NA=not active; type: functional
# [15] = molecular target: T3, Alpha-2C adrenergic receptor (Homo sapiens); assay: Alpha2c receptor agonism measured as ability to inhibit forskolin-stimulated synthesis of cAMP; NA=not active; type: functional
# [16] = molecular target: T3, Alpha-2C adrenergic receptor (Homo sapiens); assay: as §2; type: functional
# [17] = molecular target: T1, Alpha-2B adrenergic receptor (Homo sapiens); assay: as §3; type: functional
# [18] = molecular target: T4, Alpha-2A adrenergic receptor (Homo sapiens); assay: Alpha2a receptor agonism measured as ability to inhibit forskolin-stimulated synthesis of cAMP; type: functional
# [19] = molecular target: T3, Alpha-2C adrenergic receptor (Homo sapiens); assay: Alpha-2C adrenergic receptor agonism measured as ability to inhibit forskolin-stimulated synthesis of cAMP; NA=not active; type: functional
Compound,Ki [2],alpha-2A agonist activity [4],Ki [5],Ki [6],EC50 [8],EC50 [9],NA [14],further results
c1ccc(C[C@H]2CCCC[C@@H]2NC2=NCCO2)cc1,66.1 nM,inactive,40.7 nM,20.9 nM,,,,NA [1]: inactive; NA [3]: inactive
c1ccc(C[C@H]2C3CCC(C3)[C@H]2NC2=NCCO2)cc1 (some centres not stated),79.4 nM,inactive,40.7 nM,13.8 nM,13.8 nM,,,NA [7]: inactive
c1ccc(CCC[C@H]2C3CCC(C3)[C@H]2NC2=NCCO2)cc1 (some centres not stated),123 nM,,141 nM,30.9 nM,60.3 nM,34.7 nM,,NA [10]: inactive
CCC[C@H]1CCCC[C@@H]1NC1=NCCO1,,,5.89 nM,2.95 nM,,1.62 nM,,EC50 [11]: 9.33 nM; Ki [12]: 24.5 nM; EC50 [13]: 4.07 nM
C(=C\c1ccccc1)/C[C@H]1C2CCC(C2)[C@H]1NC1=NCCO1 (some centres not stated),85.1 nM,,102 nM,15.8 nM,2 nM,70.8 nM,,NA [10]: inactive
c1ccc(CC[C@H]2CCCC[C@@H]2NC2=NCCO2)cc1,10.7 nM,,6.92 nM,1.45 nM,,,inactive,NA [4]: inactive; NA [15]: inactive
CCC[C@H]1C2CCC(C2)[C@H]1NC1=NCCO1 (some centres not stated),123 nM,,91.2 nM,28.2 nM,21.4 nM,11 nM,,EC50 [11]: 562 nM; Intrinsic activity [16]: 0.9; Intrinsic activity [17]: 0.4; Intrinsic activity [18]: 0.9
c1ccc([C@H]2CCCC[C@@H]2NC2=NCCO2)cc1,52.5 nM,inactive,22.4 nM,18.2 nM,,,inactive,NA [19]: inactive
c1ccc(CCC[C@H]2CCCC[C@@H]2NC2=NCCO2)cc1,32.4 nM,inactive,32.4 nM,15.1 nM,26.9 nM,,inactive,
